Measurements collected from several papers.
Target: Rhodopsin kinase GRK1 (GRK1, Homo sapiens, UniProt Q15835)
Sequence (Q15835 1-563, as in one of the studies): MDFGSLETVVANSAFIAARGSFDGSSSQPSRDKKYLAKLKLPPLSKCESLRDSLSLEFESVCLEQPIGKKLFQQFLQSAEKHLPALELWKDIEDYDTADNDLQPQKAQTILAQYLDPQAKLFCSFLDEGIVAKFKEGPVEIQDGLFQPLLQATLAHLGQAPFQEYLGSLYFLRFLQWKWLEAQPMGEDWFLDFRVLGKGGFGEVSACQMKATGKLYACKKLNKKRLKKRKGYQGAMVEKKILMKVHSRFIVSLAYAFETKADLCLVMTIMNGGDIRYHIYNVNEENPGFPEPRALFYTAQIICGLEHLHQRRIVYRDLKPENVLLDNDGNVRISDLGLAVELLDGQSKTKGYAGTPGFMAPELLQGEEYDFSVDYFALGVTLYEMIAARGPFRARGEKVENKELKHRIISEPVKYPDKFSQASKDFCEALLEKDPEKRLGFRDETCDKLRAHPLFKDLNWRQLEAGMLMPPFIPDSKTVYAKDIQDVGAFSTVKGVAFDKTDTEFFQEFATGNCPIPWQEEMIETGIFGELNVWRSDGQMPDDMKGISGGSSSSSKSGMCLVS

Cn1c2c(c3ccc(Cl)c(Cl)c31)C(C#N)C1(CCCCC1)NC2=O (racemic)  ΔTm (thermal stability, DSF; 10 µM): 0.1 °C
CC(C)CC(=O)N1CCc2nc(-c3ccc(Br)cc3)nc(N(C)Cc3ccccc3)c2C1  remaining binding (cell-free assay, competition with immobilised ligand; 0.1 µM): 100%
Cc1sc(C(=O)NC2COC2)cc1-n1cc(NC(=O)Nc2c(F)cccc2Cl)cn1  remaining activity (enzyme activity, inhibitor; 10 µM): 113%
CCN1CCC2(CC1)NC(=O)c1c(c3ccc(Cl)c(Cl)c3n1C)C2C#N (racemic)  ΔTm (thermal stability, DSF; 10 µM): 1.2 °C
Nc1ncnc2occ(-c3ccc(NC(=O)Nc4cc(C(F)(F)F)ccc4F)cc3)c12  remaining signal (cell-free assay, inhibitor; 20 µM): 100%
Cn1c2c(c3ccc(Cl)c(Cl)c31)C(C#N)C1(CCN(C(=O)OC(C)(C)C)CC1)NC2=O (racemic)  ΔTm (thermal stability, DSF; 10 µM): 0 °C
O=C(Nc1cnn(-c2csc(C(=O)NC3COC3)c2)c1)Nc1c(F)cccc1Cl  remaining activity (enzyme activity, inhibitor; 5 µM): 92.9%
C[C@H](c1ccc(F)cc1)N(Cc1cccc(C(=O)O)c1)C(=O)c1cnc2ccccc2c1  remaining binding (cell-free assay, competition with immobilised ligand; 1 µM): 100%
CC(C)(O)[C@H]1CC[C@H](Nc2ccc3ncc(-c4cccc(C(F)(F)F)c4)n3n2)CC1  remaining activity (enzyme activity, inhibitor; 1 µM): 89.2%
Cc1ccc(C(=O)Nc2ccc(CN3CCN(C)CC3)c(C(F)(F)F)c2)cc1C#Cc1cnc2cccnn12  remaining activity (enzyme activity, inhibitor; 23.5 nM): 93%
COc1ccc2c(c1)O[C@H](c1ccc(OC)c(OC)c1)C[C@@H]2NC(=O)C1(c2ccc3c(c2)OC(F)(F)O3)CC1  remaining binding (cell-free assay, competition with immobilised ligand; 1 µM): 97%
Cn1c2c(Cl)c(Cl)ccc2c2cn[nH]c(=O)c21  ΔTm (thermal stability, DSF; 10 µM): 1.3 °C
NS(=O)(=O)c1cc(NC(=O)Cc2ccccc2)ccc1Oc1cccc(Cl)c1  remaining binding (cell-free assay, competition with immobilised ligand; 1 µM): 83%
Cn1c2c(c3ccc(Cl)c(Cl)c31)C(C#N)C1(CCCC1)NC2=O (stereo not drawn)  ΔTm (thermal stability, DSF; 10 µM): 0 °C
COc1cc(Cl)c(C(=O)N[C@@H](CN[C@H]2CC[C@@H](N)CC2)Cc2ccc(C#N)cc2)cc1-c1ccc(CN[C@H](C)c2ccc(C)cc2)o1  remaining activity (enzyme activity, inhibitor; 1 µM): 100%
